Legend:
Rattus norvegicus [1] = species: Rattus norvegicus; assay: Effective dose required for the inhibition of adjuvant arthritis in Sprague-Darley rats; assay type: functional
In short: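 Adjuvant-induced arthritis in Sprague–Darley rats, with compound dosed daily (mg/kg/day).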

[2] = biological target: T1, Prostaglandin G/H synthase 2 (Mus musculus, UniProt Q05769); assay: Ability to inhibit Prostaglandin G/H synthase 2 by using freshly harvested mouse peritoneal macrophages
T1 sequence (Q05769 whole entry): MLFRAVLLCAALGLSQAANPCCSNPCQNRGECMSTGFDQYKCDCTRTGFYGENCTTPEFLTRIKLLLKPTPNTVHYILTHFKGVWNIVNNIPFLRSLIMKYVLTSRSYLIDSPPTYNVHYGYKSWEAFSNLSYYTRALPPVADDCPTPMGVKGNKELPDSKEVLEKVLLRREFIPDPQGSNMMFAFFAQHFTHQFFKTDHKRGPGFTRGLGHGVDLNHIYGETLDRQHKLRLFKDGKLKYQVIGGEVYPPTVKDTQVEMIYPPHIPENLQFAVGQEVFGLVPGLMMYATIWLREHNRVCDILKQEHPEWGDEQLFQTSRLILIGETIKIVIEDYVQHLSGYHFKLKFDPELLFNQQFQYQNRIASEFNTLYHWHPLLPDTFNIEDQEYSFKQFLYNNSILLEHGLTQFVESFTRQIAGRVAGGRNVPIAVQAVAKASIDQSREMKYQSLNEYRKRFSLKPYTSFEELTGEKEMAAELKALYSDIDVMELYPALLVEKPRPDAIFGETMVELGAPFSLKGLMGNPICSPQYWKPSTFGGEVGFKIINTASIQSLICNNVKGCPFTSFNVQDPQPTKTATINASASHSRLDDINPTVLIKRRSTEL

[3] = biological target: T2, Prostaglandin G/H synthase 1 (Mus musculus, UniProt P22437); assay: Ability to inhibit Prostaglandin G/H synthase 1 by using freshly harvested mouse peritoneal macrophages
T2 sequence (P22437 whole entry): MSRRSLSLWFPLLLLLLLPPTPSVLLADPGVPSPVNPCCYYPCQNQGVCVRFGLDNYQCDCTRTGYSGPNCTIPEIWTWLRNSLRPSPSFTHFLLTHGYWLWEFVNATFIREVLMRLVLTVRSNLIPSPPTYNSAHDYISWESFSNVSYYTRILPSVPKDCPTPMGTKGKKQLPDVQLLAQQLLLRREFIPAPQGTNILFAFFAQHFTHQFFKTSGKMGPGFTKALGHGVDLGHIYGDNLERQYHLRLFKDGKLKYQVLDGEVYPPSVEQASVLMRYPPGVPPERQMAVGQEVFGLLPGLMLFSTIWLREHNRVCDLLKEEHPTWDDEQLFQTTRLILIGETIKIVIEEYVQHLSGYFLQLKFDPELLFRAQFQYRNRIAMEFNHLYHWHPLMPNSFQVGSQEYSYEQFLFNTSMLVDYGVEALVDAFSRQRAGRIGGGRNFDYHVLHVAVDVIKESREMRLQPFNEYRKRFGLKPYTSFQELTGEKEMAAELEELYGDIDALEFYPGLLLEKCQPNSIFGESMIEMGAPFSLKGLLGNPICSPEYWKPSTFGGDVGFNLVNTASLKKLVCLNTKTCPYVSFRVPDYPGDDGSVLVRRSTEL

Rattus norvegicus [4] = assay: In vivo inhibitory activity against carrageenan induced paw edema in Sprague-Darley rats after oral administration of the compound; assay type: functional
In short: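 Sprague–Darley rats were given compound orally at 3 mg/kg body weight. Read-out was percent inhibition of paw edema, using five animals per group.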

| SMILES | ED50 (Rattus norvegicus [1]) [mg/kg/day] | IC50 [2] [µM] | IC50 [3] [µM] | Inhibition (Rattus norvegicus [4]) [%] |
| --- | --- | --- | --- | --- |
| CC1(C)OC(c2ccc(S(C)(=O)=O)cc2)=C(c2cccc(F)c2)C1=O | 0.08 |  |  |  |
| CC1(C)OC(c2ccc(S(C)(=O)=O)cc2)=C(c2cccc(C(F)(F)F)c2)C1=O | 0.06 | 0.122 | 7.31 |  |
| CC1(C)OC(c2ccc(S(C)(=O)=O)cc2)=C(c2cccc(Cl)c2)C1=O |  |  |  | 32 |
| Cc1ccc(-c2cc(C(F)(F)F)nn2-c2ccc(S(N)(=O)=O)cc2)cc1 [CELECOXIB] | 0.2 |  |  | 31 |
| CC1(C)OC(c2ccc(S(C)(=O)=O)cc2)=C(c2ccccc2)C1=O |  | 0.146 | 8.76 |  |
| CC1(C)OC(c2ccc(S(C)(=O)=O)cc2)=C(c2cc(F)cc(F)c2)C1=O | 0.03 | 0.0793 |  |  |
| Cc1ccccc1C1=C(c2ccc(S(C)(=O)=O)cc2)OC(C)(C)C1=O |  | 0.842 | 56.1 |  |
| CS(=O)(=O)c1ccc(C2=C(c3ccccc3)C(=O)OC2)cc1 [ROFECOXIB] |  | 0.191 |  |  |

From ChEMBL document CHEMBL1133997, “2,2-Dimethyl-4,5-diaryl-3(2H)furanone derivatives as selective cyclo-oxygenase-2 inhibitors” (Bioorg Med Chem Lett, 2001)
